Screens as filed in PubChem.
HSP90 refold inh: blocks HSP90-mediated luciferase refolding in reticulocyte lysate. Rabbit reticulocyte lysate, luciferase refolding luminescence, 3 h. inhibition, % at 5.6 µM. actives 0.91% (n = 290,000). AID 1789;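 active = inhibition above the screen-wide mean plus 3 SD, computed separately per campaign, cut at about 16% in these data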;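 note: 0% = DMSO wells and 100% = 60 µM geldanamycin wells; inhibitors lower the luminescence because luciferase stays unfolded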
HSF1 activator: increases HSF-1 driven luciferase reporter signal. actives 1.7% (n = 300,000). NIH3T3-HGL HSF-1 luciferase reporter, MG132, 8 h; 100% = twice DMSO control signal. AID 504408. activation, % at 9 µM;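 active = mean replicate activation of at least 50% with a set share of replicates each reaching 50%; inconclusive = only one of those two conditions met; inactive = mean below 50% and too few replicates reaching it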;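 note: 0% = median of the neutral control wells and 100% = twice that signal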
HSF1 inhib: HSF1 inhibition | NIH3T3-HGL HSE-luciferase, MG132-induced, luminescence 8 h; hits give low values | activity change, negative = inhibition, % at 7.5 µM (by protocol) | AID 2098 | actives 0.77% (n = 300,000);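 active = more than half of replicate wells show activity change below -50%, luminescence cut by over half; inconclusive = some wells, but at most half, below -50%; inactive = no replicate well below -50%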;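 note: luciferase reports HSF-1 transcriptional activity via heat shock element; 0% = median of DMSO wells and -100% = zero luminescence signal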
DNA FID counter-1: displaces DNA intercalator in HCV helicase counter-screen | DNA fluorescent intercalator displacement, fluorescence | AID 1845 | inhibition, % at 7.9 µM | actives 0.17% (n = 290,000);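 note: 0% = vehicle and 100% = reference compound; higher means more ethidium bromide displaced from hairpin DNA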
core dimer inh: HCV core protein dimerization inhibition; TR-FRET GST/Flag-core106 dimerization, 1536-well; inhibition, % at 5 µM; actives 0.33% (n = 300,000);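 active = inhibition above the mean of all tested compounds plus 3 SD, set per screening campaign, cut at about 45% in these data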
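test system = GST/Flag-tagged HCV core106 proteins | probe or stimulus = Eu donor and XL665 acceptor anti-tag antibodies | times = compound-protein-antibody incubation 4 h at 22.5 °C | signal = TR-FRET, excitation 340 nm, emission 617 and 671 nm | measure = percent inhibition of core106 dimerization signal | controls = wells lacking GST-core106 and wells with excess unlabelled core106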
NS3 helicase inh: inhibitors of Hepatitis C virus NS3 helicase. actives 0.56% (n = 290,000). inhibition, % at 10.9 µM. NS3 helicase DNA unwinding, Cy5 molecular beacon fluorescence. AID 1800;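 active = inhibition above the mean of all tested compounds plus 3 SD, set per campaign, cut at about 35% in these data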;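 note: 0% = DMSO wells and 100% = thioflavine S control wells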
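System: Hepatitis C virus NS3 helicase domain fragment enzyme | Reagent: Annealed dual-labelled DNA beacon duplex, ATP-started | Compound dosing: 10.9 µM single point, 0.8% DMSO | Incubation: 1 h reaction at 25 °C, ATP-initiated | Technique: Cy5 fluorescence | Evaluation: Percent inhibition from t60/t0 fluorescence ratio | Benchmarks: Low DMSO, high thioflavine S at 110 µM | Replication: Singlicate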
NS3 hel confirm: confirmation of Hepatitis C virus NS3 helicase inhibitors | inhibition, % at 10.9 µM | actives 31% (n = 1,600) | shares compounds with NS3 helicase inh | NS3 helicase DNA unwinding, Cy5 molecular beacon fluorescence;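 active = inhibition above the mean of all tested compounds plus 3 SD, cutoff set per campaign, cut at about 36% in these data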
DNA FID counter-2: counter-screen for HCV NS3 helicase inhibitors: DNA intercalator displacement; DNA fluorescent intercalator displacement, fluorescence; actives 4% (n = 1,600); inhibition, % at 7.9 µM; AID 1945; shares compounds with NS3 helicase inh;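 note: 0% = vehicle and 100% = reference compound; higher means more displacement of ethidium bromide from the DNA hairpin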
Starred values were filed as active, the others as inactive. The list is not random: actives were taken first. Their share in the collection is about 3.9%. Cut-off read from the data, not from the text of the source, unless noted: active = inhibition above about 37%; inactive = the rest.

How did Cc1ccc(N2CN(S(=O)(=O)c3cccc([N+](=O)[O-])c3)c3nc4ccccc4nc32)cc1 do in these assays?
HSP90 refold inh: 8; HSF1 activator: -9; HSF1 inhib: -6; DNA FID counter-1: 8; core dimer inh: -10; NS3 helicase inh: -15

Results for CC1CSc2ccccc2NC1=S (stereo unspecified) ?
HSP90 refold inh: 6; HSF1 activator: -8; HSF1 inhib: -4; DNA FID counter-1: 1; core dimer inh: 2; NS3 helicase inh: -6

How did O=C(Nc1ccccc1)C1=C(O)CC(c2ccoc2)CC1=Nc1ccccc1 (stereo unspecified) do in these assays?
HSP90 refold inh: 4; HSF1 activator: 86*; HSF1 inhib: 68; DNA FID counter-1: -13; core dimer inh: 18; NS3 helicase inh: 41*; NS3 hel confirm: -7; DNA FID counter-2: 10

Results for CCN(CC)C(=O)CSc1nc2c(sc(=S)n2CC)c(=O)n1-c1ccccc1 ?
HSP90 refold inh: 5; HSF1 activator: 4; HSF1 inhib: 9; DNA FID counter-1: -8; core dimer inh: 3; NS3 helicase inh: 8

Results for O=C(O)c1ccccc1NS(=O)(=O)c1cccc(-n2sc3ccccc3c2=O)c1 ?
HSP90 refold inh: -2; HSF1 activator: 0; HSF1 inhib: -2; DNA FID counter-1: 6; core dimer inh: -2; NS3 helicase inh: 4

Results for COc1ccc(-n2c(Cc3cccn3C)nnc2SCC(=O)NCc2ccccc2Cl)cc1 ?
HSP90 refold inh: 1; HSF1 activator: 5; HSF1 inhib: 3; DNA FID counter-1: -42; core dimer inh: 6; NS3 helicase inh: 47*; NS3 hel confirm: -12; DNA FID counter-2: -28

Results for O=C1C(=Cc2ccco2)C(=O)c2ccccc21 ?
HSP90 refold inh: 0; HSF1 activator: 16; HSF1 inhib: 7; DNA FID counter-1: -22; core dimer inh: -1; NS3 helicase inh: 50*; NS3 hel confirm: -19; DNA FID counter-2: 19

Results for COc1cc(N2CCCC2)c(OC)cc1/C=C(/C#N)c1cccc(F)c1 ?
HSP90 refold inh: 4; HSF1 activator: -6; HSF1 inhib: 0; DNA FID counter-1: -11; core dimer inh: 2; NS3 helicase inh: -3

What do the screens show for `CN(C)C(=O)c1ccccc1-c1ccccc1`?
HSP90 refold inh: 0; HSF1 activator: -4; HSF1 inhib: -6; DNA FID counter-1: -2; core dimer inh: -2; NS3 helicase inh: 3

Results for Cc1c2c([n+]3n1CCC3)CC(C)(C)CC2=O ?
HSP90 refold inh: -1; HSF1 activator: -8; HSF1 inhib: -5; DNA FID counter-1: -6; core dimer inh: 6; NS3 helicase inh: -1

What do the screens show for `Cc1ccc(OCCCC(=O)NNC(=O)c2ccncc2)cc1`?
HSF1 activator: -13; HSF1 inhib: -3; core dimer inh: 3

What do the screens show for `CC1(C)Cc2c(c(-c3ccco3)nc3sc4c(NCCCO)ncnc4c23)CO1`?
HSP90 refold inh: 2; HSF1 activator: 5; HSF1 inhib: 5; DNA FID counter-1: -6; core dimer inh: 2; NS3 helicase inh: 60*; NS3 hel confirm: -21; DNA FID counter-2: -18

Results for COc1ccccc1C1C2=C(CCCC2=O)N(CC(=O)O)C2=C1C(=O)CCC2 ?
HSP90 refold inh: 4; HSF1 activator: 11; HSF1 inhib: -5; DNA FID counter-1: -4; core dimer inh: -4; NS3 helicase inh: 41*; NS3 hel confirm: -10; DNA FID counter-2: 14

What do the screens show for `Cc1cccc(NCc2nc3ccccc3n2C)c1`?
HSP90 refold inh: 3; HSF1 activator: -11; HSF1 inhib: 13; DNA FID counter-1: -5; core dimer inh: -9; NS3 helicase inh: -7

How did Cc1c(NC(=O)CN2C(=O)NC3(CCCC3)C2=O)c(=O)n(-c2ccccc2)n1C do in these assays?
HSP90 refold inh: -4; DNA FID counter-1: -1; core dimer inh: -2; NS3 helicase inh: 36*; NS3 hel confirm: -4; DNA FID counter-2: 16

Results for Cc1ccc(N/C(N)=N/c2nc(CSc3nnc(C)s3)cc(=O)[nH]2)c(C)c1 ?
HSP90 refold inh: -4; DNA FID counter-1: -4; core dimer inh: 4; NS3 helicase inh: 16

Results for COc1cc(NC(=O)c2ccc3c(c2)S(=O)(=O)N=C2CCCCCN23)cc(OC)c1 ?
HSF1 activator: 1; HSF1 inhib: -8; core dimer inh: 4

How did N#CC1=C2N=C(N)c3c(sc4c3CCCCC4)N2C2=C(C(=O)CCC2)C1c1ccccc1 (stereo unspecified) do in these assays?
HSP90 refold inh: 2; HSF1 activator: 13; HSF1 inhib: 0; DNA FID counter-1: -7; core dimer inh: 34; NS3 helicase inh: 10

What do the screens show for `CC(C)CSC1=NSC2=NC(=O)/C(=C\c3cccs3)C(=N)N12`?
HSP90 refold inh: 1; HSF1 activator: 33; HSF1 inhib: 13; DNA FID counter-1: -6; core dimer inh: -2; NS3 helicase inh: 37*; NS3 hel confirm: 53*; DNA FID counter-2: 12

What do the screens show for `CC(=O)C1=C(O)C(=O)N(c2ccc(Br)cc2)C1c1ccc(Cl)cc1` (stereo unspecified)?
HSP90 refold inh: -3; HSF1 activator: 25; HSF1 inhib: 11; DNA FID counter-1: -34; core dimer inh: 9; NS3 helicase inh: 37*; NS3 hel confirm: 80*; DNA FID counter-2: 1

Results for CC(=O)Nc1ccc(NC(=O)CC2Nc3cccc4cccc(c34)NC2=O)cc1 (stereo unspecified) ?
HSP90 refold inh: 7; HSF1 activator: 7; HSF1 inhib: -1; DNA FID counter-1: -20; core dimer inh: -17; NS3 helicase inh: 46*; NS3 hel confirm: -1; DNA FID counter-2: 2

Results for COC(=O)c1ccc2c(=O)n(CC3CCCO3)c(SCC(=O)Nc3ccccc3Cl)nc2c1 (stereo unspecified) ?
HSP90 refold inh: -5; HSF1 activator: 16; HSF1 inhib: 5; DNA FID counter-1: -1; core dimer inh: -1; NS3 helicase inh: 5

How did O=C(O)c1ccc2nc(-c3ccco3)c(-c3ccco3)nc2c1 do in these assays?
HSP90 refold inh: -1; HSF1 activator: 16; HSF1 inhib: -2; DNA FID counter-1: -6; NS3 helicase inh: 45*; NS3 hel confirm: 67*; DNA FID counter-2: 10

Results for Cc1nnc(SCC(=O)Nc2ccccc2)[nH]c1=O ?
HSP90 refold inh: -1; HSF1 activator: 4; HSF1 inhib: -1; DNA FID counter-1: 0; core dimer inh: -1; NS3 helicase inh: -14
